Source: ChEMBL document CHEMBL1145100, “Structure-activity relationship of imidazo[1,2-a]pyridines as ligands for detecting beta-amyloid plaques in the brain” (J Med Chem, 2003)

Biological target: Amyloid-beta precursor protein (Homo sapiens, UniProt P05067)
Assay: Inhibition constant against [125I]-7 (TZDM) binding to Amyloid beta 1-40 aggregates
In short: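 Abeta40 peptide aggregated at 0.5 mg/mL in pH 7.4 buffer (10 mM sodium phosphate, 1 mM EDTA), 37 °C for 36-42 h with shaking. Competition in 1 mL of 40% EtOH: fibrils 10-50 nM final, radiotracer 0.05 nM, inhibitors 10^-5 to 10^-10 M. Nonspecific binding with 2 µM thioflavin-T. Incubated 3 h at room temperature, then GF/B filtration with 10% ethanol washes and gamma counting. Ki from nonlinear regression.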

Chain of Amyloid-beta precursor protein (P05067 whole entry): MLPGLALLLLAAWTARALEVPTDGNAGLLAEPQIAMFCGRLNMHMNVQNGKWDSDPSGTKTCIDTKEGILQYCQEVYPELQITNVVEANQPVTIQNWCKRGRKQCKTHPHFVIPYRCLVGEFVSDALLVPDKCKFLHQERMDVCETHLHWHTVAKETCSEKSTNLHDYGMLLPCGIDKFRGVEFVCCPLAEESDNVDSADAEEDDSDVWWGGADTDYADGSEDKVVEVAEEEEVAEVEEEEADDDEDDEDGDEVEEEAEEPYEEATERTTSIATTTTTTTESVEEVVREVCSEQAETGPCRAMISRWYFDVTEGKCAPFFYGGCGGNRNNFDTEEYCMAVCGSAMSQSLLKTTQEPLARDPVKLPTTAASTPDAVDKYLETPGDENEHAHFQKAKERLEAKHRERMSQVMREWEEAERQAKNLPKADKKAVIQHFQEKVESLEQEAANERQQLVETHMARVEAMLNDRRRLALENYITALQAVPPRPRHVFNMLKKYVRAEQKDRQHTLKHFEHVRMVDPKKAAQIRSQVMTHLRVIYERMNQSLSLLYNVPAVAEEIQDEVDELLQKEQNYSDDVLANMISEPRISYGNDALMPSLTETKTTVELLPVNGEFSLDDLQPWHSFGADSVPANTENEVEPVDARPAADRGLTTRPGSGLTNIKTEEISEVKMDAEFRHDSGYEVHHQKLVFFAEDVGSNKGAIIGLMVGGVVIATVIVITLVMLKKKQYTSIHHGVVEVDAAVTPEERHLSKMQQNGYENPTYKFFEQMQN

| SMILES | Ki |
| --- | --- |
| CNc1ccc(-c2cn3cc(C)ccc3n2)cc1 | > 2000 nM |
| Cc1ccc2nc(-c3ccc(N(C)C)cc3)cn2c1 | 242 nM |
| Cc1ccc2nc(-c3ccc(Br)cc3)cn2c1 | 638 nM |
| CN(C)c1ccc(-c2cn3cc(Br)ccc3n2)cc1 | 10.3 nM |
| CNc1ccc(-c2cn3ccccc3n2)cc1 | > 1000 nM |
